Values after ≈ are worked out from the molar mass of the structure shown.
Columns and labels:
Format in all cases: functional
Pichia kudriavzevii = assay: Antifungal activity against Candida krusei clinical isolate after 24 hrs by sabouraud dextrose broth based microdilution method
In short: (§1)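 Clinical isolates identified by conventional methods and subcultured for purity. Broth microdilution per NCCLS in Sabouraud dextrose broth; compounds dissolved in DMSO and serially diluted; inoculum 10^3/mL. Controls: fungi without compound, medium only. Incubated 24 h at 37 °C. MIC is the lowest concentration with complete growth inhibition by unaided eye. Values are geometric means over isolates per species.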

[1] = tested on: Staphylococcus haemolyticus; assay: Antibacterial activity against Staphylococcus haemolyticus after 18 to 22 hrs by broth microdilution method
In short: (§2)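 Broth microdilution per NCCLS in Mueller-Hinton II broth; isolates subcultured for purity. Compounds dissolved in DMSO, serial dilutions 256 to 0.5 µg/mL; inoculum 10^5/mL. Controls: organism without compound, medium only. Incubation 18 to 22 h at 35 °C. MIC is the lowest concentration giving complete growth inhibition, read by unaided eye.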

Escherichia coli = assay: Antibacterial activity against Escherichia coli at after 18 to 22 hrs by broth microdilution method; in short: as §2
Candida tropicalis = assay: Antifungal activity against Candida tropicalis clinical isolate after 24 hrs by sabouraud dextrose broth based microdilution method; in short: as §1
Enterococcus faecalis = assay: Antibacterial activity against […] faecalis after 18 to 22 hrs by broth microdilution method; in short: as §2
Staphylococcus warneri = assay: Antibacterial activity against Staphylococcus warneri after 18 to 22 hrs by broth microdilution method; in short: as §2
[Candida] sake = Antifungal activity against Candida sake clinical isolate after 24 hrs by sabouraud dextrose broth based microdilution method; conditions: Fermentozyma sake; in short: as §1
Nakaseomyces glabratus = assay: Antifungal activity against Candida glabrata clinical isolate after 24 hrs by sabouraud dextrose broth based microdilution method; in short: as §1
Staphylococcus aureus = assay: Antibacterial activity against Staphylococcus aureus after 18 to 22 hrs by broth microdilution method; in short: as §2
Candida albicans = assay: Antifungal activity against Candida albicans clinical isolate after 24 hrs by sabouraud dextrose broth based microdilution method; in short: as §1
Proteus mirabilis = assay: Antibacterial activity against Proteus mirabilis after 18 to 22 hrs by broth microdilution method; in short: as §2
Klebsiella oxytoca = assay: Antibacterial activity against Klebsiella oxytoca after 18 to 22 hrs by broth microdilution method; in short: as §2
Candida parapsilosis = assay: Antifungal activity against Candida parapsilosis clinical isolate after 24 hrs by sabouraud dextrose broth based microdilution method; conditions: Lodderomyces parapsilosis; in short: as §1
Enterobacter sp. = assay: Antibacterial activity against Enterobacter sp. after 18 to 22 hrs by broth microdilution method; in short: as §2

SMILES	MIC (Pichia kudriavzevii) [µg/mL]	MIC (Escherichia coli) [µg/mL]	MIC (Candida tropicalis) [µg/mL]	MIC (Enterococcus faecalis) [µg/mL]	MIC (Staphylococcus warneri) [µg/mL]	MIC ([Candida] sake) [µg/mL]	MIC (Nakaseomyces glabratus) [µg/mL]	MIC (Staphylococcus aureus) [µg/mL]	MIC (Candida albicans) [µg/mL]	MIC (Proteus mirabilis) [µg/mL]	MIC (Klebsiella oxytoca) [µg/mL]	MIC (Candida parapsilosis) [µg/mL]	MIC (Enterobacter sp.) [µg/mL]	MIC [1] [µg/mL]
O=C1c2ccccc2C(=O)N1CN1C(=O)CS/C1=N\N=C1CCCCCCC1	4 (≈ 10 µM)	> 256	8 (≈ 20.1 µM)	> 256	> 256	4 (≈ 10 µM)	32 (≈ 80.3 µM)	> 256	4 (≈ 10 µM)	> 256	> 256	4 (≈ 10 µM)	> 256	> 256
CC/C(C)=N/N=C1\SCC(=O)N1Cc1cccc2ccccc12	2 (≈ 6.15 µM)	> 256	128 (≈ 393 µM)	> 256	> 256	2 (≈ 6.15 µM)	2 (≈ 6.15 µM)	> 256	2 (≈ 6.15 µM)	> 256	> 256	2 (≈ 6.15 µM)	> 256	> 256
CC1CCC/C1=N\N=C1/SCC(=O)N1CN1C(=O)c2ccccc2C1=O (centres undefined)	2 (≈ 5.4 µM)	> 256	4 (≈ 10.8 µM)	> 256	> 256	8 (≈ 21.6 µM)	32 (≈ 86.4 µM)	> 256	16 (≈ 43.2 µM)	> 256	> 256	8 (≈ 21.6 µM)	> 256	> 256
O=C1c2ccccc2C(=O)N1CN1C(=O)CS/C1=N\N=C\c1cccc2ccccc12	128 (≈ 299 µM)	> 256	128 (≈ 299 µM)	> 256	> 256	128 (≈ 299 µM)	16 (≈ 37.3 µM)	> 256	256 (≈ 597 µM)	> 256	> 256	128 (≈ 299 µM)	> 256	> 256
CC/C(C)=N/N=C1\SCC(=O)N1Cc1ccc([N+](=O)[O-])cc1	2 (≈ 6.24 µM)	> 256	128 (≈ 400 µM)	> 256	> 256	8 (≈ 25 µM)	2 (≈ 6.24 µM)	> 256	2 (≈ 6.24 µM)	> 256	> 256	2 (≈ 6.24 µM)	> 256	> 256
C/C(=N\N=C1/SCC(=O)N1Cc1cccc2ccccc12)c1cccs1	16 (≈ 42.2 µM)	> 256	2 (≈ 5.27 µM)	> 256	> 256	2 (≈ 5.27 µM)	8 (≈ 21.1 µM)	> 256	2 (≈ 5.27 µM)	> 256	> 256	16 (≈ 42.2 µM)	> 256	> 256
O=C1CS/C(=N\N=C2CCCCCCC2)N1Cc1ccc([N+](=O)[O-])cc1	16 (≈ 42.7 µM)	> 256	8 (≈ 21.4 µM)	> 256	> 256	16 (≈ 42.7 µM)	16 (≈ 42.7 µM)	> 256	4 (≈ 10.7 µM)	> 256	> 256	16 (≈ 42.7 µM)	> 256	> 256
CC/C(C)=N/N=C1\SCC(=O)N1CN1C(=O)c2ccccc2C1=O	8 (≈ 23.2 µM)	> 256	64 (≈ 186 µM)	> 256	> 256	2 (≈ 5.81 µM)	2 (≈ 5.81 µM)	> 256	2 (≈ 5.81 µM)	> 256	> 256	8 (≈ 23.2 µM)	> 256	> 256
O=C1CS/C(=N\N=C2CCCCCCC2)N1Cc1cccc2ccccc12	4 (≈ 10.5 µM)	> 256	8 (≈ 21.1 µM)	> 256	> 256	4 (≈ 10.5 µM)	32 (≈ 84.3 µM)	> 256	4 (≈ 10.5 µM)	> 256	> 256	4 (≈ 10.5 µM)	> 256	> 256
O=C1CS/C(=N\N=C\c2ccco2)N1Cc1cccc2ccccc12	16 (≈ 45.8 µM)	> 256	8 (≈ 22.9 µM)	> 256	> 256	2 (≈ 5.72 µM)	8 (≈ 22.9 µM)	> 256	16 (≈ 45.8 µM)	> 256	> 256	16 (≈ 45.8 µM)	> 256	> 256
CC1CCC(=N/N=C2\SCC(=O)N2Cc2cccc3ccccc23)CC1 (centres undefined)	8 (≈ 21.9 µM)	> 256	128 (≈ 350 µM)	> 256	> 256	4 (≈ 10.9 µM)	16 (≈ 43.8 µM)	> 256	2 (≈ 5.47 µM)	> 256	> 256	8 (≈ 21.9 µM)	> 256	> 256
C=CCC/C(C)=N/N=C1\SCC(=O)N1Cc1cccc2ccccc12	2 (≈ 5.69 µM)	> 256	8 (≈ 22.8 µM)	> 256	> 256	2 (≈ 5.69 µM)	2 (≈ 5.69 µM)	> 256	2 (≈ 5.69 µM)	> 256	> 256	2 (≈ 5.69 µM)	> 256	> 256
CCC(CC)=N/N=C1\SCC(=O)N1Cc1ccc([N+](=O)[O-])cc1	32 (≈ 95.7 µM)	> 256	8 (≈ 23.9 µM)	> 256	> 256	2 (≈ 5.98 µM)	8 (≈ 23.9 µM)	> 256	2 (≈ 5.98 µM)	> 256	> 256	128 (≈ 383 µM)	> 256	> 256

Now from value to molecule, other results behind:

MIC (Pichia kudriavzevii) [µg/mL]	MIC (Escherichia coli) [µg/mL]	MIC (Candida tropicalis) [µg/mL]	MIC (Enterococcus faecalis) [µg/mL]	MIC (Staphylococcus warneri) [µg/mL]	MIC ([Candida] sake) [µg/mL]	MIC (Nakaseomyces glabratus) [µg/mL]	MIC (Staphylococcus aureus) [µg/mL]	MIC (Candida albicans) [µg/mL]	MIC (Proteus mirabilis) [µg/mL]	MIC (Klebsiella oxytoca) [µg/mL]	MIC (Candida parapsilosis) [µg/mL]	MIC (Enterobacter sp.) [µg/mL]	SMILES	MIC [1] [µg/mL]
8 (≈ 19.5 µM)	> 256	32 (≈ 78.1 µM)	> 256	> 256	8 (≈ 19.5 µM)	64 (≈ 156 µM)	> 256	256 (≈ 625 µM)	> 256	> 256	8 (≈ 19.5 µM)	> 256	O=C1CS/C(=N\N=C\c2cccc3ccccc23)N1Cc1cccc2ccccc12	> 256
16 (≈ 45.5 µM)	> 256	8 (≈ 22.8 µM)	> 256	> 256	32 (≈ 91 µM)	32 (≈ 91 µM)	> 256	2 (≈ 5.69 µM)	> 256	> 256	8 (≈ 22.8 µM)	> 256	O=C1CS/C(=N\N=C2CCCCC2)N1Cc1cccc2ccccc12	> 256
16 (≈ 41.6 µM)	> 256	2 (≈ 5.2 µM)	> 256	> 256	2 (≈ 5.2 µM)	8 (≈ 20.8 µM)	> 256	4 (≈ 10.4 µM)	> 256	> 256	16 (≈ 41.6 µM)	> 256	CC1CCCC/C1=N\N=C1/SCC(=O)N1CN1C(=O)c2ccccc2C1=O (centres undefined)	> 256
8 (≈ 20.1 µM)	> 256	16 (≈ 40.2 µM)	> 256	> 256	16 (≈ 40.2 µM)	32 (≈ 80.3 µM)	> 256	256 (≈ 643 µM)	> 256	> 256	16 (≈ 40.2 µM)	> 256	O=C1CS/C(=N\N=C\c2ccc3c(c2)OCO3)N1Cc1ccc([N+](=O)[O-])cc1	> 256
16 (≈ 46.2 µM)	> 256	8 (≈ 23.1 µM)	> 256	> 256	16 (≈ 46.2 µM)	32 (≈ 92.4 µM)	> 256	8 (≈ 23.1 µM)	> 256	> 256	8 (≈ 23.1 µM)	> 256	O=C1CS/C(=N\N=C2CCCCC2)N1Cc1ccc([N+](=O)[O-])cc1	> 256
4 (≈ 10 µM)	> 256	2 (≈ 5.02 µM)	> 256	> 256	8 (≈ 20.1 µM)	32 (≈ 80.3 µM)	> 256	4 (≈ 10 µM)	> 256	> 256	4 (≈ 10 µM)	> 256	C/C(=N\N=C1/SCC(=O)N1CN1C(=O)c2ccccc2C1=O)c1cccs1	> 256
2 (≈ 5.34 µM)	> 256	4 (≈ 10.7 µM)	> 256	> 256	8 (≈ 21.4 µM)	2 (≈ 5.34 µM)	> 256	8 (≈ 21.4 µM)	> 256	> 256	2 (≈ 5.34 µM)	> 256	C/C(=N\N=C1/SCC(=O)N1Cc1ccc([N+](=O)[O-])cc1)c1cccs1	> 256
8 (≈ 19.8 µM)	> 256	16 (≈ 39.7 µM)	> 256	> 256	8 (≈ 19.8 µM)	4 (≈ 9.91 µM)	> 256	8 (≈ 19.8 µM)	> 256	> 256	16 (≈ 39.7 µM)	> 256	O=C1CS/C(=N\N=C\c2ccc3c(c2)OCO3)N1Cc1cccc2ccccc12	> 256

Source: ChEMBL document CHEMBL3739379, “Anti-Candida activity and cytotoxicity of a large library of new N-substituted-1,3-thiazolidin-4-one derivatives” (Eur J Med Chem, 2016)
